This passage reports Ki and Displacement results from ChEMBL document CHEMBL1129451, “Novel potent sigma 1 ligands: N-[omega-(tetralin-1-yl)alkyl]piperidine derivatives” (J Med Chem, 1996).

SMILES strings stand for the structures.

Experiment [1] has as its target Sigma-1 receptor (Rattus norvegicus). The experiment in a line: Binding affinity was tested on Sigma-1 receptor using radioligand [3H](+)-pentazocine binding assay.
Experiment [2] deals with D(2) dopamine receptor (Rattus norvegicus) (UniProt P61169). The experiment in a line: (§1) Binding affinity was tested on Dopamine receptor D2 using radioligand [3H]spiroperidol. The arrangement: concentration or dose not given beside the values. In outline:
(§2)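 Rat striatal membranes labelled with [3H]spiroperidol; (+)-butaclamol defined specific binding. […] Ki by Cheng–Prusoff using Bmax and Kd from saturation experiments. Tested as hydrogen oxalate salts (some hydrochlorides); oxalate interference excluded at highest concentration.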

Experiment [3] addresses T1, 5-hydroxytryptamine receptor 1A (Rattus norvegicus, UniProt P19327).
T1 sequence (P19327 whole entry): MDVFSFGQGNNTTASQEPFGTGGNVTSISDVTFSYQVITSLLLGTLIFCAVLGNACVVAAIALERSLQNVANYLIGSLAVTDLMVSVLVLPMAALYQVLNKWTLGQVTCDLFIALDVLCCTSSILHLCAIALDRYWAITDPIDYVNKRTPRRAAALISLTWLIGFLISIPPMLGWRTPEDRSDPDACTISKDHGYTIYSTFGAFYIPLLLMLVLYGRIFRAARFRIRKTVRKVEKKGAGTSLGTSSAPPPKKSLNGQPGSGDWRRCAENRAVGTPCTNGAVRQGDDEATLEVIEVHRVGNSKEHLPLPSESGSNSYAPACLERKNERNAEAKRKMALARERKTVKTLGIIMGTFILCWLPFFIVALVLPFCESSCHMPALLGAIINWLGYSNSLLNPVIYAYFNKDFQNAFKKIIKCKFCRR
The experiment in a line: Binding affinity was tested on 5-hydroxytryptamine 1A receptor using radioligand [3H]5-HT binding assay. In outline:
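Six to nine drug concentrations, triplicate samples, two to three independent experiments. IC50 converted to Ki by Cheng–Prusoff, with Kd and Bmax from saturation experiments.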

In a further experiment the target is Glutamate NMDA receptor. Description: Binding affinity was tested on Phencyclidine binding assay. The class given is protein-complex assay. A digest of the protocol: (§3)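 [3H]phencyclidine binding to rat hippocampus membranes, with (+)-N-allylnormetazocine (SKF 10,047) defining specific binding. […] Ki via Cheng–Prusoff with Bmax and Kd taken from saturation experiments.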

For experiment [4], the target named is Serotonin 2 (5-HT2) receptor (Rattus norvegicus) (UniProt P30994+P08909+P14842). Description: Percentage specific displacement of radioligand [3H]ketanserin from 5-hydroxytryptamine 2 receptor. The class given is protein assay. Also on record: concentration or dose not given beside the values.
Experiment [5] addresses T2, Glutamate NMDA receptor (Rattus norvegicus) (UniProt P35439+Q00959+Q00960+Q00961+Q62645+Q8VHN2+Q9R1M7). Description: Binding affinity of compound was tested on Phencyclidine binding assay. The class given is protein-complex assay. In outline:
as §3

The nature of experiment [6]: Binding affinity of compound was tested on Phencyclidine binding assay.
For experiment [7], the target named is D(2) dopamine receptor (Rattus norvegicus) (UniProt P61169). The experiment in a line: (§4) Binding affinity of compound towards Dopamine receptor D2 was determined in rat striatal homogenate using [3H]- spiperone as radioligand. In outline:
as §2

Experiment [8] addresses T2, Glutamate NMDA receptor (Rattus norvegicus). The experiment in a line: Percentage specific displacement of radioligand [3H]phencyclidine from Phencyclidine receptor. The class given is protein-complex assay. A digest of the protocol: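 Rat hippocampus membranes, [3H]phencyclidine radioligand; (+)-N-allylnormetazocine (SKF 10,047) defined specific binding. Percent specific displacement run in triplicate at a single stated compound concentration.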

Experiment [9] has as its target Serotonin 2 (5-HT2) receptor (Rattus norvegicus, UniProt P30994+P08909+P14842). The experiment in a line: Percentage specific displacement of radioligand [3H]-ketanserin from 5-hydroxytryptamine 2 receptor. The class given is protein assay.
Experiment [10] concerns the target T3, D(2) dopamine receptor (Rattus norvegicus, UniProt P61169). The experiment is described as §1. In outline: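 Ki by Cheng–Prusoff using Bmax and Kd from saturation experiments. Tested as hydrogen oxalate salts (some hydrochlorides); oxalate interference excluded at highest concentration.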
Experiment [11] has as its target T3, D(2) dopamine receptor. The description is as §4. A digest of the protocol: as §2

Chain of D(2) dopamine receptor (Rattus norvegicus) (P61169 whole entry): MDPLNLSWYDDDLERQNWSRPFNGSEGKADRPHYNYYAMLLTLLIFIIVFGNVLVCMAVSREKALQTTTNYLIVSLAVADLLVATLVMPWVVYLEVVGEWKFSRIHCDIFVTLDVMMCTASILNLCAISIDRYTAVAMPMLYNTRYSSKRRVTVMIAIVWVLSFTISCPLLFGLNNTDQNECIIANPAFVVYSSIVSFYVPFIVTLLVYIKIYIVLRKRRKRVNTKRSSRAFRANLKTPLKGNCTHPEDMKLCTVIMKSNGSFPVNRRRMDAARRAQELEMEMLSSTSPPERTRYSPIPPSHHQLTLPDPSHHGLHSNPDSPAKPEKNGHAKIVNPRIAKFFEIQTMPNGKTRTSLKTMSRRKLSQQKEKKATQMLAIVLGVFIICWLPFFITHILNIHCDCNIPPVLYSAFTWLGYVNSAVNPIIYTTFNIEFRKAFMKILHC
T3 sequence (P61169 whole entry): as above
Chain of Serotonin 2 (5-HT2) receptor (Rattus norvegicus) (P08909 whole entry, looked up): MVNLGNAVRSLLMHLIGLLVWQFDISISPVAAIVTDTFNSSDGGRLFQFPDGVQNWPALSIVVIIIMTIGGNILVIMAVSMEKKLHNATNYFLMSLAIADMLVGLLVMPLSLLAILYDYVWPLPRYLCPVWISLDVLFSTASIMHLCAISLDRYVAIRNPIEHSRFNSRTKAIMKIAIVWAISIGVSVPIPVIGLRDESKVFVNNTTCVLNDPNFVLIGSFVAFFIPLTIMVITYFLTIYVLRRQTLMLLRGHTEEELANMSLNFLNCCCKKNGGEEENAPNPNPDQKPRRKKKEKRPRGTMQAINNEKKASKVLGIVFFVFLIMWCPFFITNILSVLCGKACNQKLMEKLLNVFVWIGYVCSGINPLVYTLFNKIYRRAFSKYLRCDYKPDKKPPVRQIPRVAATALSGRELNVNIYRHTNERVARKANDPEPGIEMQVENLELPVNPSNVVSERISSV
Chain of Serotonin 2 (5-HT2) receptor (Rattus norvegicus) (P14842 whole entry, looked up): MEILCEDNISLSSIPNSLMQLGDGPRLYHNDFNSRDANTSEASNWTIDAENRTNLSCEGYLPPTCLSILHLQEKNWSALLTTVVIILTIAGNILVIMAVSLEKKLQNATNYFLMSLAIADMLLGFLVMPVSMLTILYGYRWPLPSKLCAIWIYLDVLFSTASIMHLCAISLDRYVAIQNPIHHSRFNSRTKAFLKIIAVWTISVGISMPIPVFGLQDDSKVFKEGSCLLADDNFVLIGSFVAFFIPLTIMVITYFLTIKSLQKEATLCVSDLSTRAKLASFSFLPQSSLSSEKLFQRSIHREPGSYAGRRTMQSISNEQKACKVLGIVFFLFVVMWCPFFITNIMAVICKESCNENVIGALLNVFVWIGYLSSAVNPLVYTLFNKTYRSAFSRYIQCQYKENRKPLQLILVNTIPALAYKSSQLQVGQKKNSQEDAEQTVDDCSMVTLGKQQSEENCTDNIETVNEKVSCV
Chain of Serotonin 2 (5-HT2) receptor (Rattus norvegicus) (P30994 whole entry, looked up): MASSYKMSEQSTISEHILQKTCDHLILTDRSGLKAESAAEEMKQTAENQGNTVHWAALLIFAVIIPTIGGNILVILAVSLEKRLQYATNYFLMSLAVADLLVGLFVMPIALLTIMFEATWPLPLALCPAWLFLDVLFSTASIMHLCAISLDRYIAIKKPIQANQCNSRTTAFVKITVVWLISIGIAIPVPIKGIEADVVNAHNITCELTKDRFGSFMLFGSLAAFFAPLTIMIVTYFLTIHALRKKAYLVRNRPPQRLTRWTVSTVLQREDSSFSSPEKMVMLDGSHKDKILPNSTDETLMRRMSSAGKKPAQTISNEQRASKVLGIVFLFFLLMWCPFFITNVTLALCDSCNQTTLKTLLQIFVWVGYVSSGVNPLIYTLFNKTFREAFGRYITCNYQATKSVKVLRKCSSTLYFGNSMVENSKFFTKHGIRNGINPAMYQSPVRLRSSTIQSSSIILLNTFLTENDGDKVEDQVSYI

As to `CCCN(CCC)CCCCC1=CCCc2ccccc21`, the inhibition constant (Ki) in [1] is 0.0039 µM; in experiment [3] it was 0.357 µM; at Glutamate NMDA receptor it was 2.6 µM. The Displacement turned out to be 40% in experiment [2] and 60% in [4].

On to `C1=C(CCCCN2CCCCC2)c2ccccc2CC1`, for which the inhibition constant Ki in experiment [1] is 0.0039 µM; in experiment [3], over 1.43 µM. Moreover, the Displacement in experiment [5] turned out to be 92%; in experiment [2], 0%; in [4], 12%.

In experiment [6], `C=CCN1CCC2c3cc(O)ccc3CC1C2C` (configuration not stated) yielded a Ki of 0.37 µM.

Take `c1ccc2c(c1)CCN(CCCCC1CCCc3ccccc31)C2` (configuration not stated): the Ki was 0.0037 µM in experiment [1] and over 92.6 µM on Glutamate NMDA receptor.

Turning to `CCCN(CCC)CCCCC1CCCc2ccccc21` (configuration not stated), the values for the inhibition constant (Ki) (in experiment [1]; in experiment [3]; on Glutamate NMDA receptor) were 0.0047 µM, 0.2 µM and 9.91 µM, respectively. The Displacement is 31% in [2] and 66% in experiment [4].

In the case of `c1ccc2c(c1)CCCC2CCCN1CCCCC1` (configuration not stated), the Displacement in [7] was 0%; in experiment [8], 95%; in [4] it was 21%. The compound further displayed a Ki in experiment [3] of over 1.43 µM.

In the case of `COc1cccc2c1CCCC2CCCN1CCCCC1` (configuration not stated), the Ki in experiment [9] is over 5.52 µM; in experiment [3] it was over 1.43 µM; at Glutamate NMDA receptor, 3.24 µM; on D(2) dopamine receptor [10] it was over 1.85 µM.

As for `c1ccc(CC2CCN(CCCCC3CCCc4ccccc43)CC2)cc1` (configuration not stated), the Ki is 0.03 µM in experiment [1], 0.285 µM in [3] and over 92.6 µM on Glutamate NMDA receptor.

For `CC1(C)CCCN(CCCCC2CCCc3ccccc32)C1` (configuration not stated), the Ki in experiment [1] is 0.0008 µM; in [3] it was over 1.43 µM; on Glutamate NMDA receptor, over 92.6 µM; at D(2) dopamine receptor [10], over 10 µM.

On to `c1cc2c(s1)CCCC2CCCN1CCCCC1` (configuration not stated), for which the Ki at Glutamate NMDA receptor was over 92.6 µM.

With `CC1(C)CCCN(CCCC2CCCc3cscc32)C1` (configuration not stated), the Ki in experiment [3] is over 1.43 µM; on Glutamate NMDA receptor, 0.0094 µM.

`c1ccc2c(c1)CCCC2CCCCN1CCCCC1` (configuration not stated): the Ki in [1] is 0.0047 µM; in experiment [3] it was over 1.43 µM; on Glutamate NMDA receptor, 5.56 µM. Further, the values for the Displacement in experiment [2] and in experiment [4] were 27% and 64%, respectively.

Regarding `COc1cccc2c1CCCC2CCCN1CCCC(C)(C)C1` (configuration not stated), the Ki is 0.898 µM in experiment [3], 0.0342 µM on Glutamate NMDA receptor and over 10 µM on D(2) dopamine receptor [10].

Regarding `COc1cccc2c1CCCC2CCCN1CCC(Cc2ccccc2)CC1` (configuration not stated), the Ki on D(2) dopamine receptor [11] is 1.3 µM; in [3] it was under 0.00014 µM; at Glutamate NMDA receptor, over 92.6 µM.

With `COc1ccc2c(c1)C(CCCN1CCCCC1)CCC2` (configuration not stated), the Ki in [9] is over 5.52 µM; in [1] it was 0.0632 µM; in experiment [3] it was over 1.43 µM; at D(2) dopamine receptor [10], over 1.85 µM. The same compound yielded a Displacement in [8] of 88%.

Take `CCCN(CCC)CCCC1CCCc2ccccc21` (configuration not stated): the Ki in [1] was found to be 0.0067 µM; in experiment [3] it was 0.4 µM; at Glutamate NMDA receptor, 48.1 µM. In addition, the values for the Displacement in experiment [2] and in [4] were 0% and 51%, respectively.
